# Screens: PubChem, several laboratories
# Only a selection was taken, and hits are over-represented in it overall.
# HSF1 activator – increases HSF-1 driven luciferase reporter signal; activation, % at 9 µM; NIH3T3-HGL HSF-1 luciferase reporter, MG132, 8 h; 100% = twice DMSO control signal; 300,000 tested, 1.7% active;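 active = mean replicate activation of at least 50% with a set share of replicates each reaching 50%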;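 also: 0% = median of the neutral control wells and 100% = twice that signal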
# L major viab – Leishmania major promastigote growth inhibition; Leishmania major promastigotes, resazurin fluorescence viability; inhibition, % at 10 µM; 200,000 tested, 9% active; AID 1063; in the data active = inhibition above about 50%;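 also: promastigotes grown with compound for 44 hours at 28 °C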
# HSF1 inh – HSF1 inhibition; NIH3T3-HGL HSE-luciferase, MG132-induced, luminescence 8 h; hits give low values; activity change, negative = inhibition, % at 7.5 µM (by protocol); 300,000 tested, 0.77% active;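 active = more than half of replicate wells show activity change below -50%, luminescence cut by over half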;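 also: luciferase reports HSF-1 transcriptional activity via heat shock element; 0% = median of DMSO wells and -100% = zero luminescence signal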
# T cruzi repl – blocks replication of Trypanosoma cruzi; T. cruzi beta-gal in NIH3T3, luminescence, 90 h; inhibition, % (test concentration not listed); 300,000 tested, 1.4% active;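 active = mean inhibition across valid replicates above about 55%, limit read from the data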;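 also: signal also drops with host cell toxicity which is not excluded here; 0% = plate median of DMSO wells and 100% = zero luminescence signal; higher percent means less beta-gal luminescence so fewer parasites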
#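 assay system = mouse NIH/3T3 fibroblasts infected with β-gal-expressing T. cruzi Tulahuen C4 | input = 5,000 NIH/3T3 host cells per well | buffer or medium = DMEM plus 2% FBS | timing = 3 h host attachment, then at least 90 h co-culture | measured by = GalScreen luminescence, 60 min | evaluation = luminescence reflecting intracellular parasite burden, expressed as percent inhibition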
# Hsp70 act – Hsp70 transcriptional activation, primary screen | activation, % at 10 µM | 200,000 tested, 0.04% active | AID 1203 | HeLa Hsp70 promoter luciferase reporter, luminescence; scaled: vehicle 0, proteasome-inhibitor control 100%;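 active = activation above the mean across all tested compounds plus 3 SD, cutoff set per campaign, cut at about 5.5% in these data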;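 also: 100% = MG132 at 30 µM as the positive control and 0% = DMSO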
# An asterisk follows results filed as active; / = no result shown.
SMILES,HSF1 activator,L major viab,HSF1 inh,T cruzi repl,Hsp70 act
Cc1ccccc1NS(=O)(=O)c1cc2c3c(c1)C(C)C(=O)N3CCC2 (configuration not stated),7,/,2,0,/
COc1ccc(-c2nc(CN3CCCCC3c3cccnc3)c(C)o2)c(F)c1 (configuration not stated),12,2,-2,64*,0
CC(=O)NC(c1cccc([N+](=O)[O-])c1)c1c(OC(C)=O)ccc2ccccc12 (configuration not stated),30,71*,5,-15,0
CCN1CCN(CCCNC(=O)c2cc3sccc3n2CC)CC1,0,13,-3,-10,0
Cc1ccc(OCCCCN2CCc3ccccc3C2)cc1,3,/,-3,22,/
O=C(CSc1nnc(-c2ccc(S(=O)(=O)N3CCCC3)cc2)o1)N1CCCC1,/,0,/,/,0
O=C(NCc1cccc(C(F)(F)F)c1)C1CCC(=O)N(C2CCCCCC2)C1 (configuration not stated),2,/,2,6,/
O=C(NC(=O)c1cccc(F)c1)OC[C@@H]1CCCN2CCCC[C@H]12,-84,-3,-78*,0,0
COc1ccc(Cl)cc1NC(=O)CN(C)C(=O)Cn1cnc2c1c(=O)n(C)c(=O)n2C,-80,/,-74*,-6,/
O=C(NC(NC1CCS(=O)(=O)C1)C(=O)c1cccs1)c1ccccc1 (configuration not stated),5,-5,-5,-10,0
O=C(c1ccccc1F)N1CCN(c2ccc([N+](=O)[O-])c3cccnc23)CC1,14,63*,6,7,0
CCCCCCCCCn1c2c(c(=N)c3c1CCC3)CCC2,12,100*,6,48,0
CCCC(=O)Nc1ccc2oc(-c3ccncc3)nc2c1,-38,-2,-20,-11,0
Cn1c(CSc2nc3ccccc3n2C)nc2ccccc21,70*,4,31,3,0
CS(=O)(=O)N1CCC(C(=O)NCc2ccc(Cl)cc2Cl)CC1,-8,2,-1,-14,0
COc1ccccc1N1CC(C)C(=O)NC1=S (configuration not stated),-68,-3,-56*,-17,0
CCCC(=O)n1nc(-c2cccnc2)nc1NCc1cccs1,-3,1,-2,4,0
COc1ccc(NC(=O)COC(=O)COc2cccc(Br)c2)cc1OC,6,-12,0,-15,0
CCN(CC)CC#CCC(O)(c1ccccc1)c1ccccc1,-6,77*,-3,15,0
CC(/C=C/c1ccccc1)=N\Nc1nc(-c2ccccc2)cs1,/,69*,/,/,-1
O=C(c1cccs1)N1N=C(c2ccc(O)cc2)CC1c1ccccc1 (configuration not stated),28,64*,23,-10,0
CC(=O)NC1(C(F)(F)F)C(=O)Nc2c1c(=O)[nH]c(=O)n2-c1ccccc1 (configuration not stated),/,/,/,12,/
Cc1nn(Cc2ccccc2)c(C)c1NC(=O)Cn1nc([N+](=O)[O-])c(Cl)c1C,25,13,3,17,0
OC(COC(c1ccccc1)c1ccccc1)CN1CCOCC1 (configuration not stated),10,3,-3,-4,0
COc1ccc(-c2nn(-c3ccccc3)cc2C(=O)N/N=C/c2ccc([N+](=O)[O-])o2)cc1,-25,65*,-8,90*,0
SMILES,HSF1 activator,L major viab,HSF1 inh,T cruzi repl,Hsp70 act
Cn1ccnc1C1CCCCN1C(=O)c1cc(COc2ccc(F)cc2Cl)on1 (configuration not stated),-82,0,-77*,20,0
CCCCC1(O)CC(C(F)(F)F)=NN1C(=O)COc1ccccc1 (configuration not stated),-3,-1,4,-7,0
CSc1cccc(CN2CCC(CO)(Cc3cccc(C(F)(F)F)c3)CC2)c1,10,81*,-4,43,0
CCOC(=O)C1CCN(C2CCN(Cc3nc(-c4ccccc4)no3)CC2)CC1,5,80*,-3,9,0
COc1ccccc1CCNC(=O)c1cc(-c2ccncc2)nc2ccc(Br)cc12,-5,13,0,89*,0
O=C1/C(=C/c2ccncc2)SC(=S)N1C1CCCCC1,35,11,11,-24,0
Cc1cc(=O)c2cc(C(=O)c3ccccc3)ccc2[nH]1,20,/,7,-3,/
Cc1cc(NS(=O)(=O)c2ccc(NC(=O)c3cc(-c4ccccc4Cl)nc4ccccc34)cc2)no1,8,60*,0,-4,0
CC(=O)Nc1ccc(NC(=O)C(C)OC(=O)CCC2CCCC2)cc1 (configuration not stated),-3,/,2,-7,/
Cc1ccccc1S(=O)(=O)c1c(C)cc(C)n(C(C)C)c1=O,3,89*,-7,12,0
O=C(N/N=C/c1cc(Cl)ccc1O)c1cccnc1,-21,/,-22,0,/
CC1CN(C2CCN(C(=O)c3cccc(Cl)c3)CC2)CC(C)O1 (configuration not stated),-23,91*,-5,-3,1
COC(=O)c1ccc(C(C(=O)NC2CCCCC2)N(Cc2ccc(F)cc2)C(=O)Cc2cccs2)cc1 (configuration not stated),6,56*,2,13,0
CSc1nc2sc3c(c2c(=O)n1C1CCCCC1)CCN(C)C3,28,5,7,41,0
Cc1ccc(-n2c(=O)[nH]c3ncccc3c2=O)cc1,0,-8,-2,-4,1
CC(=O)CCSc1nnc(-c2cccc(S(=O)(=O)N3CCOCC3)c2)o1,-10,/,0,15,/
CCCCCCn1c(-c2ccco2)nc2oc3cc(OC)ccc3c(=O)c2c1=O,-3,52*,-16,36,0
O=C(COC(=O)Cc1c(Cl)cccc1Cl)NCC1CCCO1 (configuration not stated),23,0,2,-6,0
CCOC(=O)N1CCC(N2C(=O)c3ccccc3C2Nc2cc(Cl)c(OC)cc2OC)CC1 (configuration not stated),11,97*,8,12,0
O=C1/C(=C/c2ccc(C(=O)O)cc2)CCC/C1=C\c1ccc(C(=O)O)cc1,19,66*,2,-18,0
O=C(CCSc1nc(-c2ccco2)cc(C(F)(F)F)n1)N1CCCc2ccccc21,5,76*,12,7,0
O=C(Nc1ccccc1OC(F)F)c1cccc(S(=O)(=O)N2CCCC2)c1,8,/,-1,11,/
CCN(CC)CCNC(=O)c1cc2c(s1)-c1ccccc1SC2,3,/,-4,55*,/
C=CCNC(=S)N1CCC(Cc2ccccc2)CC1,-6,/,-2,-6,/
